Source: PubChem (The Scripps Research Institute Molecular Screening Center)
M4 antag = blocks acetylcholine activation of human M4 receptor | P08173 | CHO-hM4 cells, ACh EC80, Fluo-8 calcium fluorescence | inhibition, % at 3 µM | hit rate 0.73% among 360,000 | AID 624125;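 active = inhibition above its plate's cutoff, the mean inhibition of sample wells plus 3 SD, cut at about 27% in these data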
Target sequence (P08173 whole entry, looked up): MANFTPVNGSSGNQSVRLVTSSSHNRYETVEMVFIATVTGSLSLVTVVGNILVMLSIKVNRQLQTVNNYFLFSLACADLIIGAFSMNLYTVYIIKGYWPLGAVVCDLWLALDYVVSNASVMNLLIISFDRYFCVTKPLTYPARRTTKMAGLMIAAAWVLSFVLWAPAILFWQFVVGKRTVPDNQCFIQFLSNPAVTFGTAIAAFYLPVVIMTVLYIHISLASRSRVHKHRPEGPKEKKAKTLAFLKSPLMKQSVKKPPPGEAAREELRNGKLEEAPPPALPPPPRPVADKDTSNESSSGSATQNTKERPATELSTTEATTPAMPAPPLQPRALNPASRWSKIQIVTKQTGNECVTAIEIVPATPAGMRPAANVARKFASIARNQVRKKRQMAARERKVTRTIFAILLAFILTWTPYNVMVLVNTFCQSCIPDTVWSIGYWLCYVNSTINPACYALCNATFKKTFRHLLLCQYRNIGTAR
TAAR1 ag = agonists of human TAAR1 | activation, % at 3 µM | AID 624467 | Q96RJ0 | hit rate 0.99% among 360,000 | CHO RD-HGA16 TAAR1, Fluo-8 calcium fluorescence; vehicle wells 0%, saturating PEA agonist 100%;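 active = activation above the mean activation of all test compounds in the run plus 3 SD, cut at about 38% in these data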
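Signal – calcium-sensitive Fluo-8 signal, excitation 470-495, emission 515-575 nm · System – RD-HGA16 (CHO) cells co-expressing Gα16 and hTAAR1 · Incubation – 17-24 h seeding, 75 min 37 °C dye, 30 min RT · Compound dosing – 3 µM single concentration · Repeats – no replicates (n 1)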
TAAR1 antag = antagonists of human TAAR1. Q96RJ0. CHO RD-HGA16 TAAR1, Fluo-8 calcium fluorescence, antagonist. inhibition, % at 3 µM. hit rate 1.5% among 360,000. AID 624466;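 active = inhibition above a per-plate cutoff, the mean inhibition of test compounds on that plate plus 3 SD, cut at about 49% in these data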
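Material: RD-HGA16 CHO cells with stable hTAAR1 and Gα16; Dosing: single nominal final test compound concentration of 3 µM; Schedule: seeding 17-24 h prior, 75-min 37 °C, 30-min RT dye loading; Detection: kinetic Fluo-8 calcium fluorescence measurement; Measure: % inhibition from peak post-agonist over basal fluorescence ratio; Benchmarks: vehicle and agonist controls.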
CHRM4 PAM = positive allosteric modulators of human muscarinic M4 receptor | hit rate 0.4% among 360,000 | AID 624126 | CHO-K1 hM4/Gqi5, Fluo-8 calcium fluorescence, ACh EC20; 0% = ACh EC20, 100% = maximal ACh | activation, % at 3 µM;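 active = activation above its plate's cutoff, the mean activation of sample wells plus 3 SD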
M4 ag = agonists of human muscarinic M4 receptor (CHRM4); P08173; CHO-K1 hM4/Gqi5, Fluo-8 calcium fluorescence; vehicle 0%, full acetylcholine response 100%; activation, % at 3 µM; hit rate 0.14% among 360,000; AID 624127;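 active = activation above the run mean over all test wells plus 3 SD, cut at about 32% in these data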;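 note: peak over basal fluorescence ratio per well then scaled between controls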
TAAR1 nonsel count = nonselective antagonist in TAAR1 antagonist counter-screen; hit rate 77% among 2,400; counterscreen cell line, calcium fluorescence, antagonist mode; inhibition, % at 3 µM; shares compounds with TAAR1 antag; in the data active = inhibition above about 22%;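 note: CHO-Ga16 host cells stimulated with ATP at an EC80 level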
TAAR1 antag conf = confirmation of human TAAR1 antagonists; shares compounds with TAAR1 antag; TAAR1-expressing cells, fluorescence antagonist read-out; inhibition, % at 3 µM; hit rate 40% among 2,400; in the data active = inhibition above about 49%;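 note: CHO-Ga16 host cells challenged with agonist PEA near its EC80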
Ga16 nonsel ag = counter-screen for TAAR1 antagonists: nonselective Ga16 agonists; shares compounds with TAAR1 antag; hit rate 18% among 2,400; activation, % at 3 µM; Ga16-expressing cells, calcium fluorescence, agonist counterscreen; in the data active = activation above about 12%
TAAR1 ag counter = TAAR1 agonism, antagonist counter-screen. activation, % at 3 µM. AID 651955. hTAAR1 cell line, fluorescence activation, agonist mode. shares compounds with TAAR1 antag. hit rate 2% among 2,400; in the data active = activation above about 37%;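 note: CHO cells stably expressing TAAR1 with calcium dye readout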
Of the large screens only hits and unclear results are named; the others gave an inactive call (follow-up assays come after a bar, where shown). An excerpt weighted towards active compounds, which were near 3% of everything screened.

FC(F)(F)c1ccccc1-c1nc(-c2ccncc2)no1	none
COc1cc(-c2cc(C(=O)Nc3ccc(C)c(S(=O)(=O)N4CCOCC4)c3)c3ccccc3n2)cc(OC)c1OC	TAAR1 antag 73.6 | TAAR1 nonsel count 40.4 | TAAR1 antag conf 55.2 | Ga16 nonsel ag inactive | TAAR1 ag counter inactive
CCN(c1ccccc1)S(=O)(=O)c1ccc(OC)c(NC(=O)Cc2ccc(F)cc2)c1	TAAR1 antag 104 | TAAR1 nonsel count inactive | TAAR1 antag conf inactive | Ga16 nonsel ag inactive | TAAR1 ag counter inactive
COc1ccc(-c2coc3c(C(=O)NCC(C)C)cccc23)c(C)c1	none
O=C(C(=O)N1CCN(C(=O)Cc2ccccc2)CC1)c1cccc(C(F)(F)F)c1	none (no result: M4 antag, CHRM4 PAM, M4 ag)
Cc1ccc(CSCC(=O)Nc2cc(S(=O)(=O)N3CCOCC3)ccc2OCC(F)(F)F)cc1	TAAR1 antag 81 | TAAR1 nonsel count inactive | TAAR1 antag conf 62 | Ga16 nonsel ag inactive | TAAR1 ag counter inactive
Cc1cc(=O)oc2c3c(cc(OCC(=O)NCc4ccco4)c12)OC(C)(C)CC3	TAAR1 antag 56.5 | TAAR1 nonsel count 23.8 | TAAR1 antag conf inactive | Ga16 nonsel ag inactive | TAAR1 ag counter inactive
Cc1ccc(-c2nc(C(=O)NCC3CCCO3)cc3c2[nH]c2ccccc23)cc1 (stereo unspecified)	TAAR1 antag 76 | TAAR1 nonsel count 35 | TAAR1 antag conf 55 | Ga16 nonsel ag inactive | TAAR1 ag counter inactive
O=C(NCC1CCCO1)c1cc2c([nH]c3ccccc32)c(-c2cccc(Br)c2)n1 (stereo unspecified)	TAAR1 antag 75 | TAAR1 nonsel count 34 | TAAR1 antag conf 58 | Ga16 nonsel ag inactive | TAAR1 ag counter inactive
Cc1ccc(-c2csc(N3CCC[C@@H]3C(=O)NCCn3c(-c4ccncc4)nc4ccccc43)n2)cc1	M4 antag 48, TAAR1 antag 62 | TAAR1 nonsel count 26 | TAAR1 antag conf 49 | Ga16 nonsel ag inactive | TAAR1 ag counter inactive
Cc1ccc2cc(C#N)c(N3CCN(C(=O)c4ccccc4)CC3)nc2c1	TAAR1 antag 70.8 | TAAR1 nonsel count 34.2 | TAAR1 antag conf inactive | Ga16 nonsel ag inactive | TAAR1 ag counter inactive
O=[N+]([O-])c1ccc(CS(=O)c2ccccc2)cc1 (stereo unspecified)	none
COC(=O)CCCn1cc(CN2CC(N3CCN(Cc4ccccc4F)CC3)CS2(=O)=O)nn1 (stereo unspecified)	none
O=C(Nc1ccc(N2CCOCC2)c(S(=O)(=O)Nc2ccccc2Cl)c1)c1ccc(F)cc1	TAAR1 antag 70.1 | TAAR1 nonsel count 35.9 | TAAR1 antag conf 53.1 | Ga16 nonsel ag 13.2 | TAAR1 ag counter inactive
CCCCOC(=O)Cn1c(=O)n(CC(=O)OCCCC)c2ccccc21	none
CCN=C1SC(C(=O)Nc2cccc(OCC)c2)CC(=O)N1CC (stereo unspecified)	TAAR1 antag 74 | TAAR1 nonsel count 36 | TAAR1 antag conf 60 | Ga16 nonsel ag inactive | TAAR1 ag counter inactive
Cc1ccc(S(=O)(=O)N(CC(=O)NCCC2=CCCCC2)Cc2ccccc2F)cc1	TAAR1 antag 73 | TAAR1 nonsel count inactive | TAAR1 antag conf inactive | Ga16 nonsel ag inactive | TAAR1 ag counter inactive
N#Cc1ccc(S(=O)(=O)N2CCCc3nc(-c4ccc(F)cc4)ccc32)cc1	none (no result: M4 antag, CHRM4 PAM, M4 ag)
COc1ccccc1NC(=O)Nc1nc(CC(=O)Nc2ccc(N(C)C)cc2)cs1	none
O=S(=O)(/N=C(/Nc1ccc(Cl)c(S(=O)(=O)N2CCOCC2)c1)c1ccc(F)cc1)c1ccccc1	TAAR1 antag 70.6 | TAAR1 nonsel count 32.9 | TAAR1 antag conf 57.0 | Ga16 nonsel ag inactive | TAAR1 ag counter inactive
O=S(=O)(NCc1ccc(Cl)cc1)c1ccc(Br)cc1C1CC[C@@H](O)C1 (stereo partly specified)	none (no result: M4 antag, CHRM4 PAM, M4 ag)
CCN(CC(=O)Nc1cc(Cl)ccc1C)C(=O)C1CCN(c2ncnc3sc(C)c(C)c23)CC1	TAAR1 antag 83 | TAAR1 nonsel count 34 | TAAR1 antag conf 54 | Ga16 nonsel ag inactive | TAAR1 ag counter inactive
O=C(CNC(=O)c1nc[nH]c1C(=O)NCc1ccccc1)OCc1ccccc1	TAAR1 antag 66.5 | TAAR1 nonsel count 37.2 | TAAR1 antag conf 56.5 | Ga16 nonsel ag inactive | TAAR1 ag counter inactive
COc1ccc(C)cc1-n1nnnc1SCc1nc2ccccc2s1	TAAR1 antag 54 | TAAR1 nonsel count 27 | TAAR1 antag conf inactive | Ga16 nonsel ag inactive | TAAR1 ag counter inactive
O=S(=O)(c1ccc(F)cc1)N1CCN(c2nc(-c3cccnc3)nc3ccccc23)CC1	none
CC(=O)N(C(C)=O)c1ccc(Oc2ccc(Oc3ccc(N(C(C)=O)C(C)=O)cc3)cc2)cc1	none
CCN(CC)C(=O)c1[nH]cnc1C(=O)N[C@@H](Cc1ccccc1)C(=O)OCc1ccccc1	none
COc1ccc(OC)c(N2CC(O)=C(c3nc4ccccc4s3)C2=N)c1	none
O=C(CN1CCN(Cc2ccccc2)CC1)Nc1ccc([N+](=O)[O-])cc1C(=O)Nc1ccccc1F	TAAR1 antag 58 | TAAR1 nonsel count 29 | TAAR1 antag conf 51 | Ga16 nonsel ag inactive | TAAR1 ag counter inactive
Cc1ccc(-c2csc(N3CCN(CCCn4c(-c5ccncc5)nc5ccccc54)CC3)n2)cc1	TAAR1 antag 55 | TAAR1 nonsel count 25 | TAAR1 antag conf inactive | Ga16 nonsel ag inactive | TAAR1 ag counter inactive
COC(=O)[C@@]1(Sc2ccc(C)cc2)CC(=O)N(c2ccccc2)[C@@H]1c1ccccc1	M4 antag 40, TAAR1 antag 95 | TAAR1 nonsel count 39 | TAAR1 antag conf 78 | Ga16 nonsel ag inactive | TAAR1 ag counter inactive
O=C1/C(=C/c2ccc(O)c(O)c2)SC(=S)N1Nc1ccccc1	none (no result: TAAR1 ag, TAAR1 antag)
C[C@@H]1NS(=O)(=O)c2cccc(Cl)c2O[C@@H]1c1ccccc1	none (no result: M4 antag, CHRM4 PAM, M4 ag)
CCCCN(C=O)c1c(CC)nc2ccc(C(=O)N(C)Cc3ccco3)cn12	none
C[C@]12CCC(=O)C=C1CCC1C2CC[C@@]2(C)C1CCC21OCCO1 (stereo partly specified)	none
Cc1cc(C(=O)Cn2cncn2)c(C)n1CCc1ccc(F)cc1	none
CC(=O)N1N=C(c2cccc(O)c2)CC1c1cccs1 (stereo unspecified)	TAAR1 antag 71 | TAAR1 nonsel count inactive | TAAR1 antag conf inactive | Ga16 nonsel ag inactive | TAAR1 ag counter inactive
CCn1c(CCCOc2ccc(Cl)cc2Cl)nnc1SCC(=O)Nc1cc(F)ccc1C	none
COC(=O)C1=C(C)N(C)C(=NCc2cc(OC)c(OC)c(OC)c2)NC1c1cccc(Cl)c1 (stereo unspecified)	none (no result: M4 antag, CHRM4 PAM, M4 ag)
COC(=O)c1cc(=O)nc(NN=Cc2ccccc2O)s1	none (no result: M4 antag, CHRM4 PAM, M4 ag)
CC(C)C[C@H]1COc2c(Cl)cccc2S(=O)(=O)N1	none (no result: M4 antag, CHRM4 PAM, M4 ag)
